The experiment relates to Primary human hepatocytes, TRAIL cytotoxicity, ATPlite, 24 h. In words: hepatocyte cytotoxicity of TRAIL potentiators – cell-based, primary human hepatocytes, ATPlite luminescence, 24 h, cytotoxicity control for TRAIL sensitizer project, confirmation (AID 1746). As to conditions: for cytotoxicity with TRAIL: at 5 µM (top of the series); for cytotoxicity: stronger effect = higher value. An outline of the steps:
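Test system: Primary human hepatocytes | Probe or stimulus: TRAIL, 1000 ng/mL final | Doses: Compound at final amounts from 1.25 to 5 µM | Schedule: 4 h compound then 24 h TRAIL, 37 °C | Measured by: ATPlite luminescence | Measure: Cytotoxicity (%) after background subtraction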

Where [1] appears, read: compound alone without TRAIL, at 5 µM.
Setting [2] is: measured here: TRAIL alone reference, dose or concentration not given here.

For `CCSc1nc(-c2ccccc2)nc(C(Cl)Cl)n1`, the cytotoxicity with TRAIL was 73%. The cytotoxicity under setting [1] worked out at 47%. Further, the cytotoxicity under setting [2] turned out to be 0%.
The like results for `CSc1nc(-c2ccccc2)nc(C(Cl)Cl)n1` were, in that order, 68%, 22% and 0%.
Take `CSc1nc(-c2ccc(C)cc2)nc(C(Cl)Cl)n1`: the cytotoxicity with TRAIL was 67%. Moreover, the cytotoxicity under setting [1] amounted to 9%. The cytotoxicity under setting [2] stood at 0%.

For the origin of these results see PubChem BioAssay AID1746 (Sanford-Burnham Center for Chemical Genomics, 2009).
